According to ChEMBL document CHEMBL4513216, “Probing the Open Global Health Chemical Diversity Library for Multistage-Active Starting Points for Next-Generation Antimalarials” (ACS Infect Dis, 2020):

Assay: Toxicity liver stage against HepG2, at 10uM
Type: cell-based
Set-up: test concentration 10 uM, cell line HepG2-A16-CD81EGFP
Conditions: human, HepG2-A16-CD81EGFP cells; read-out: INHIBITION
How it was run: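 Uninfected HepG2-A16-CD81EGFP cells, 3 × 10^3 per well, 1536-well, plated on prespotted compound at 10 μM final, parasite-free screening media added to match infected plates; puromycin 10 μM positive, DMSO 0.5% negative; run in parallel with 48 h PbLuc assay at 37 °C, 5% CO2; viability by CellTiter-Glo luminescence, normalized to controls.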

Row | SMILES | cytotoxicity at 10 µM [%]
1 | O=C([C@@H]1Cc2[nH]cnc2CN1C(=O)NC1CCCCC1)N1CCCC1 | 6.06
2 | CN1C[C@@H](F)[C@@H](OCc2nc3ccc(C#N)cc3[nH]2)C1 | 0.434
3 | CS(=O)(=O)c1ccc(-c2ccccc2C(=O)O)cc1 | 0.238
4 | COCC(=O)Nc1cnc(N2CCCC2)nc1 | -5.93
5 | O=S(=O)(NCCn1ccc(-c2ccncc2)n1)C1CC1 | 0.794
6 | CC(=O)N1CCOC2(CCCN(C(=O)CCN3CCCCC3)C2)C1 (stereo unspecified) | -2.51
7 | Cc1cc(C)cc(C(=O)N2CCCC3(CCCC(=O)N3C)C2)c1 (stereo unspecified) | 5.06
8 | Cn1c2c(c(=O)n1C)CN(C(=O)c1ccco1)CCC2 | 10.5
9 | FC1(F)CCN(c2ccccc2)CC12CCN(c1ncccn1)C2 (stereo unspecified) | 3.71
10 | CCc1ncnc2c1CCN(c1ncc(F)cn1)CC2 | 7.86
11 | Cc1ccc(N2CCc3sc(C(=O)NCCN4CCCC4)cc32)nn1 | -2.19
12 | Cc1ccc(N2CC[C@H](O)[C@@H]2Cc2cnn(C)c2)nn1 | 0.434
13 | CCOCC1CN(C(=O)c2ccsc2)Cc2nn(C)cc21 (stereo unspecified) | 3.39
14 | COCC(=O)N1CCCn2c(CN3CCCC3=O)nnc2C1 | -123
15 | COc1nn(C)c2c1CCCN(C(=O)COc1ccccc1)C2 | 3.91
16 | COc1nn(C)c2c1CCCN(C(=O)c1ccc[nH]1)C2 | -0.966
17 | CCn1nnc2c1C(COC)CN(C(=O)Cc1ccccn1)C2 (stereo unspecified) | 4.64
18 | CN1CC2(CCNCC2)COc2ccccc2S1(=O)=O | 4.58
19 | Cc1ccsc1C(=O)N1CC(C(=O)NC(C)C)C2(CCOCC2)C1 (stereo unspecified) | -1.49
20 | CN(C(=O)Cn1nc(-c2ccccc2)ccc1=O)C1CCS(=O)(=O)C1 (stereo unspecified) | 1.82
21 | Cc1ccc(C)c(C(NC(=O)C(C)(C)C)c2cccnc2)c1 (stereo unspecified) | -3.7
22 | CNC(=O)c1cc2c(nc1NC(C)C)CCN(C(=O)NC(C)C)CC2 | -0.0714
23 | COCCCNS(=O)(=O)c1cccc(CSC)c1 | 11.9

Row | SMILES | cytotoxicity at 10 µM [%]
24 | CC(C)=CCCC(C)(O)c1cc(C(N)=O)no1 (stereo unspecified) | 3.56
25 | c1cnc(Nc2ccc(C3CCCCN3)cn2)cn1 (stereo unspecified) | 1.24
26 | CCN1CCCC(NC(=O)CCn2c(C(F)F)cc3cccnc32)C1 (stereo unspecified) | -0.212
27 | Cc1nc(Nc2nnc(C)s2)cc(C2CCCN2C(C)C)n1 (stereo unspecified) | -23.9
28 | CC(=O)N1CCC(c2nc(C)cc(-c3ccccc3C(=O)O)n2)CC1 | -28
29 | Cn1cc(NS(=O)(=O)CCOc2ccc(F)cc2)cn1 | -0.77
30 | Cc1cccc(C2CCCCCN2C(=O)c2cn(CC(N)=O)nn2)c1 (stereo unspecified) | 1.51
31 | COc1ccc(Cn2nc(C(N)=O)ccc2=O)c(Cl)c1 | 10.2
32 | O=S(=O)(c1cncc(F)c1)N1CCC2(CCOC2)C1 (stereo unspecified) | -0.872
33 | CC(=O)NCc1ccc(S(=O)(=O)NC(=O)c2ccc3c(c2)CCO3)s1 | 16.1
34 | Cc1ccc2c(c1)N(C(=O)c1nccnc1N)CC(C)O2 (stereo unspecified) | -1.65
35 | Cc1nccc(CNC(=O)NCCC(=O)N2CCCc3ccccc32)n1 | -0.457
36 | CCCC(C)N(C)Cc1nnc(-c2ccc(Br)s2)o1 (stereo unspecified) | -1.16
37 | CC(C)Oc1ccccc1C(=O)NC1CC(=O)N(CC(F)(F)F)C1 (stereo unspecified) | 4.37
38 | Cc1cc(C)c2nc(C3CC3)cc(C(=O)N3CCCC3C(N)=O)c2c1 (stereo unspecified) | -1.11
39 | CC(NC(=O)CCn1cccn1)c1cn(-c2ccccc2)nn1 (stereo unspecified) | 0.554
40 | O=C(CCNC(=O)NC1CC1)NCc1ccccc1 | 8.12
41 | CN(CCC#N)C(=O)CSc1cc(F)ccc1F | 13.2
42 | O=C(c1ccn(-c2ccccc2Cl)n1)N1CCCSCC1 | 4.22
43 | COc1ccc(NC(=O)c2ccoc2C)c(N2CCN(C(C)=O)CC2)n1 | -9.09
44 | CC(C)(C)OC(=O)NC(C)(C)c1noc(CSc2nncs2)n1 | 16.6
45 | Cc1nc(C(=O)N(C)CC(=O)N(C)C)nn1-c1ccccc1C(C)C | -6.5
46 | Cc1nc2n(n1)CC(NCc1ccnc(-c3ccccc3)n1)CC2 (stereo unspecified) | -0.898

Row | SMILES | cytotoxicity at 10 µM [%]
47 | O=C(Cc1ccc2c(c1)OCO2)N1CCCN(c2nccs2)CC1 | -11.9
48 | Cc1cc(NC(=O)CNc2cccc(C(=O)N3CCCC(O)C3)c2)no1 (stereo unspecified) | -2.21
49 | O=C(NC1CCN(C2CC2)CC1)c1[nH]nc(C2CC2)c1Cl | 2.64
50 | CC(NCC1CCN(CCO)CC1)c1cccnc1 (stereo unspecified) | -5.6
51 | O=C(NCCCO)Nc1cccc(C[S+]([O-])c2ccccc2)c1 (stereo unspecified) | 0.0964
52 | CC(C)n1nc2c(cc1=O)CN(Cc1ccc(-n3cccn3)cc1)CC2 | -145
53 | Cc1nc2sccn2c1CNc1cc(C(=O)O)ccc1F | 4.59
54 | O=C(CNC(=O)c1cnc2ccccc2c1O)NCCCn1ccnc1 | -5.28
55 | CCOc1cccc(CNC(=O)c2cnn(CC)c2C(F)(F)F)c1 | 11.7
56 | CN(C)c1cc(CNC(=O)NCC2(C)CCCS2)ccn1 (stereo unspecified) | 6.64
57 | CC(NC(=O)NCCc1nc(C(F)(F)F)cs1)C(=O)N(C)C (stereo unspecified) | 5.04
58 | COc1cccc(Cc2nnc(SC3CCOC3=O)o2)c1 (stereo unspecified) | 12.9
59 | COCCNC(=O)c1ccc(C)c(-n2cccc2)c1 | -3.06
60 | CSCCC(=O)N1C[C@H](Nc2ccnc(C)n2)[C@@H](C(C)C)C1 | -1.13
61 | CS(=O)(=O)Cc1nc(C2CC2)nn1-c1ccccn1 | 1.87
62 | O=C(c1ccc2nccn2c1)N(CCO)Cc1ccccc1F | 5.27
63 | O=C(O)C1(Oc2cccc(F)c2)CCN(C2CCOCC2)CC1 | -7.16
64 | Cc1cc(CN2CC[C@@H]3[C@@H](CCC(=O)N3CCc3c[nH]cn3)C2)oc1C | -0.466
65 | CCCN1CCN(C(=O)c2ccc3ccccc3n2)[C@H]2CS(=O)(=O)C[C@H]21 | -3.31
66 | O=C1CCCN1CCCNCc1cc(O)c2cccc(F)c2n1 | -1.16
67 | Cc1ccc2[nH]c(=O)c(CN(C)Cc3cc(C4CC4)[nH]n3)cc2c1 | -3.07
68 | O=C(C1NCCc2[nH]cnc21)N1CCC2(CC1)CNc1ccccc12 (stereo unspecified) | 1.04
69 | O=C(CCn1cc(Cl)cn1)N1CCCC(O)(CO)CC1 (stereo unspecified) | -145

Row | SMILES | cytotoxicity at 10 µM [%]
70 | COCCN(Cc1sccc1C)C(=O)c1c(O)cccc1F | -137
71 | CN(C)CCC1CN(C(=O)c2cccc3c2OCC3)CCO1 (stereo unspecified) | 2.13
72 | Cc1ocnc1C(=O)N1CCC(c2nccn2Cc2ccncc2)CC1 | -8.26
73 | Cc1nnc(NC(=O)N2CCN(Cc3ccc(F)cc3)C(=O)C2)s1 | -0.392
74 | c1ccc(-c2cc(CN3CCCCCC3c3ccco3)on2)nc1 (stereo unspecified) | -6.19
75 | COc1cc(NC2CCN(C3CCS(=O)(=O)CC3)CC2)ncn1 | 1.64
76 | O=C(C(O)c1ccccc1Cl)N1CCCN(Cc2cccnc2)CC1 (stereo unspecified) | 5.5
77 | O=C(c1ccc2ccccc2c1)C1CCCN(C(=O)Cn2cncn2)C1 (stereo unspecified) | 2.6
78 | CNC(=O)[C@@H]1C[C@@H](N)CN1C(=O)CCSCc1ccccc1 | 6.7
79 | Cc1cnc(NCCCN2CCc3ccccc32)nc1 | 2.24
80 | COc1ccnc(N2C[C@@H](NS(=O)(=O)N(C)C)[C@H](C(C)C)C2)n1 | -144
81 | Cc1c[nH]c(CN(C)C(=O)C2CC(=O)N(Cc3ccncc3)C2)n1 (stereo unspecified) | 16.7
82 | CC(C)c1ccc(-c2nonc2N)cc1 | -3.25
83 | CC(C)c1nnc(NC(=O)NC2CCN(Cc3ccccc3)C2)s1 (stereo unspecified) | -11.2
84 | NC(=O)Cn1cc(NC(=O)N2CCSCC2)cn1 | -9.95
85 | CNc1nc(CNC(=O)Nc2cccc(Cl)c2Cl)cs1 | -15.8
86 | Cn1ccnc1CN1CCN(Cc2noc(C3CC3)n2)CC1 | -1.85
87 | CC(=O)NCCNC(=O)CN1CCCCC1Cn1cncn1 (stereo unspecified) | 2.7
88 | CN(C)S(=O)(=O)CCCN1CCCC1c1noc(C2CC2)n1 (stereo unspecified) | -10.3
89 | Brc1cccc(-c2nnc(CNCCn3cccn3)o2)c1 | -9.59
90 | OC(CNCCn1cccn1)c1cccc(F)c1 (stereo unspecified) | -4.41
91 | Cc1nc(C)n(CC2CN(CCOc3ccccc3C#N)CCO2)n1 (stereo unspecified) | -7.45
92 | Cc1nccn1C1CCCN(C(=O)c2cc(Cl)c3c(c2)OCO3)C1 (stereo unspecified) | -2.78

Row | SMILES | cytotoxicity at 10 µM [%]
93 | CC(C)NC(=O)C1CCN(c2snc3ccccc23)CC1 | -8.18
94 | CCOc1ccc(Cl)c(C(=O)N(C)C)n1 | -11.3
95 | c1cnn(CC2CN(Cc3nc(-c4ccsc4)no3)CCO2)c1 (stereo unspecified) | -8.06
96 | O=C(c1ccc(O)cc1)N1C[C@@H]2OCCN(c3ncccn3)[C@@H]2C1 | 6.72
97 | Cc1noc(C)c1CN1CCn2cc(CN3CCCC3)nc2C1 | 5.37
98 | O=C1N(Cc2cccc(F)c2)CCC12CCN(c1ccccn1)CC2 | -1.16
99 | CN(C)C(=O)N1CC2(CCNCC2)c2cc(F)ccc21 | -79.9
100 | O=C(O)c1cc2c(nc1N1CCCC1)CCN(C1CCOCC1)CC2 | 3.02
101 | O=C(NC1CC1)[C@H]1C[C@H]2OCC[C@H]2N(Cc2ccc(F)cc2)C1 | 3.62
102 | CNC(=O)CN1CCOCC2(C1)CN(C(=O)C(C)C)CCO2 (stereo unspecified) | -0.182
103 | CC(C)CN1CCC2(CCN(Cc3ccc(F)cc3)CC2)C1=O | 5.71
104 | COCC1CC2(CCNCC2)CN1Cc1csc(C)n1 (stereo unspecified) | 5.77
105 | CO[C@@H]1CCN(C(=O)c2ccccn2)[C@H]1Cc1ccccc1 | 4.89
106 | Cc1ccc(CN2C[C@@H]3CCCO[C@@H]3[C@H](N(C)Cc3ccco3)C2)s1 | 3.88
107 | COCC(=O)N1CCO[C@H]2[C@H](OCc3cccnc3)CC[C@@H]21 | -2.01
108 | c1cc(CN2CCO[C@@H]3CNC[C@@H]32)cs1 | 9.22
109 | O=C(C1CCCCC1)N1C[C@@H]2CCN(c3cnccn3)C[C@@H]2C1 | 5.68
110 | CC(C)CCn1c(=O)[nH]c2cn(-c3ccc(F)cc3)c(=O)n21 | 2.97
111 | O=C1OCCN1CC(=O)N1C[C@@H]2CC[C@H]1CN(Cc1cscn1)C2 | -5.41
